Calls of active or inactive are those of the source.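 Rule for the calls: active = active in primary screen and both duplicates, each dropping signal beyond three positive-control SD with fluorescence still positive; inactive = the rest.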
Target: Short transient receptor potential channel 6 (Mus musculus) (UniProt Q61143)
Assay: inhibition of mouse TRPC6 channel, confirmation, selectivity assay for TRPC4 inhibitor project, cell-based, HEK293, membrane potential dye, duplicate (AID 434948)
Conditions: HEK293 TRPC6, membrane potential dye fluorescence, at 10 µM, stimulated with maximal-effect acetylcholine
How it was run: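 Test system: TRPC6-expressing HEK293 cells / Probe or stimulus: acetylcholine at maximal (ECmax) concentration, added after compound / Schedule: dye 45 min RT, compound 110 s, agonist read 110 s / Technique: membrane potential dye fluorescence, kinetic read / Read-out basis: control-normalized integrated fluorescence ratio / Repeats: two replicates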

Short transient receptor potential channel 6 (Mus musculus), sequence (Q61143 whole entry, looked up): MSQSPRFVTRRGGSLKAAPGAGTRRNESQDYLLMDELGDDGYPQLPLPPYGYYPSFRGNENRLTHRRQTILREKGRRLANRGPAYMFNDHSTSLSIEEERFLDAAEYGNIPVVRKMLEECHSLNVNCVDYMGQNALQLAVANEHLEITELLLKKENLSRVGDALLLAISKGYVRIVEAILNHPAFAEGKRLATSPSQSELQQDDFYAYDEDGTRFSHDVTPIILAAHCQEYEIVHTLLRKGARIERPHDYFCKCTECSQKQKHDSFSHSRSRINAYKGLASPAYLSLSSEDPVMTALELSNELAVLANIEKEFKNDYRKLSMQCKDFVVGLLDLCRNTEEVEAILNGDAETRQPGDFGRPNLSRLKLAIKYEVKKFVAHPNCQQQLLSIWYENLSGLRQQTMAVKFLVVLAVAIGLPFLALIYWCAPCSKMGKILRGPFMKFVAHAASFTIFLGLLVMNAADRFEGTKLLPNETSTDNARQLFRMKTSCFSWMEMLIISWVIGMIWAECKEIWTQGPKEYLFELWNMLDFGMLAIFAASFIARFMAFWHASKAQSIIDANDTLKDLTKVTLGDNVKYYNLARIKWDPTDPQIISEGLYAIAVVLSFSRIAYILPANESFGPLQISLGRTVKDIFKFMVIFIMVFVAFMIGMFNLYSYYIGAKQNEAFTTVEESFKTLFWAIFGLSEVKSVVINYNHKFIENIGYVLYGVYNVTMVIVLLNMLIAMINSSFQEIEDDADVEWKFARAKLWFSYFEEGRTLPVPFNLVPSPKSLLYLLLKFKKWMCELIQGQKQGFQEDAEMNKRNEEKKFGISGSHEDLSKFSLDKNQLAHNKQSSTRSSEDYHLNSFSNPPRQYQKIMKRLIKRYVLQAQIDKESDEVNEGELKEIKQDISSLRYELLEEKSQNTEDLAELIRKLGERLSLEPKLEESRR

outcome, inactive:
CN1CCC(CNC(=O)Nc2ccccc2)(c2ccccc2)CC1
Cc1ccc(C)c(OCCCCCn2ccnc2)c1
CN(C)C(CNC(=O)c1ccc2ccccc2n1)c1ccccc1 (stereo not given)
CCn1cc(CN2CCC(n3nccc3NC(=O)CCOc3ccccc3)CC2)cn1
CCOC(=O)C1(CCOc2ccccc2)CCN(Cc2cnc(C)s2)CC1
CCN1CCN(c2ccc(S(=O)(=O)N3CCOCC3)cc2NC(=O)C(C)Oc2cccc(Cl)c2)CC1 (stereo not given)
CN(CCc1nc2ccc(Cl)cc2[nH]1)Cc1nc(CC2CC2)no1
COc1ccccc1CCC(=O)Nc1cc(S(=O)(=O)N2CCCCC2)ccc1N1CCN(C)CC1
CCCCC(=O)NNC(=S)NC(=O)c1ccc(C)cc1
Cc1ccc(C2N(c3ccc(Cl)c(Cl)c3)C(=O)C3CCCN32)o1 (stereo not given)
COc1ccccc1N1CCN(C(c2cccs2)C(C)NC(=O)c2cccs2)CC1 (stereo not given)
O=C(Nc1nnc(-c2ccccc2Cl)o1)c1nc2ccccc2s1
CCOC(=O)C1(CC2CCCCO2)CCN(Cc2c(C)cc(C)cc2-n2cccn2)CC1 (stereo not given)
Cc1ccccc1OCC(=O)NNC(=S)NC(=O)c1ccco1
Cc1ccc(C2(O)CN(c3ccccc3C)C3=[N+]2CCS3)cc1 (stereo not given)
Cc1ccccc1C(=O)NNC(=S)NC(=O)c1ccccc1
Cc1ccc(C(=O)NC(=S)NNC(=O)c2ccccc2)cc1
Fc1ccc(-c2nnc(CN3CCN(c4ncc(C(F)(F)F)cc4Cl)CC3)o2)cc1
CNCCCOc1ccc2c(c1)CCC2
CCN(CCCNS(=O)(=O)c1cc(-c2cc(C)no2)ccc1C)Cc1ccccc1
CCOC(=O)c1oc2ccc(OC)cc2c1NC(=O)CN1CCN(C)CC1
COc1ccc(C(CNC(=O)c2cc(SC)ccc2Cl)N(C)C)cc1 (stereo not given)
O=C(NCCc1ccccn1)C(F)(F)C(F)(F)C(F)(F)C(F)(F)C(F)(F)C(F)F
CCCCCSc1nnc2c(n1)OC(c1cccn1C)N(C(C)=O)c1ccccc1-2 (stereo not given)
COc1ccc(-c2cc(C#N)nc(N3CCNCC3)n2)cc1
Cc1ccccc1NC(=S)NCCc1ccccn1
Cn1c(CN2CCN(c3cccc(Cl)c3)CC2)nc2ccccc21
O=C(Cn1c(-c2ccccc2)c[n+]2ccsc12)c1ccc(Br)cc1
CCn1c(N2CCN(Cc3ccc([N+](=O)[O-])cc3)CC2)nc2ccccc21
CN(C)C(CNC(=S)Nc1ccc(F)cc1)c1cccnc1 (stereo not given)
COc1ccc(C(=O)NC(=S)NNC(=O)c2c(-c3ccccc3)noc2C)cc1OC
CC1CC(C)CN(CCCNC(=O)COc2cc(=O)n(C)c3ccccc23)C1 (stereo not given)
CN(C)CCCN(C(=O)c1ccc(C(=O)c2ccccc2)cc1)c1nc2ccc(F)cc2s1
CCCCN(CC)CCNC(=O)c1cc2cc3ccc(Cl)cc3nc2o1
COc1ccc(C(=O)NC(=S)NNC(=O)CCc2ccccc2)cc1
CCN(CC)CCSc1nc2ccc(OC)cc2[nH]1
Cc1ccc(C)c(OCCCCn2ccnc2)c1
Cc1nc(/N=C(\N)NC(=O)NC2CCCCC2)nc2ccccc12
COC(=O)[C@@]1(Cc2ccc(F)cc2)[C@H]2c3cc(C(=O)N(C)C)n(CCc4ccccn4)c3C[C@H]2CN1C(=O)c1ccccc1
O=C(CNS(=O)(=O)c1ccc2ccccc2c1)NCCc1ccccn1

— PubChem BioAssay
